PfGluPho inh: PfG6PD (Plasmodium falciparum) enzyme inhibition | PfGluPho enzyme, NADPH resazurin-diaphorase fluorescence | inhibition, % at 20 µM | hit rate 0.78% among 350,000;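 active means inhibition reaching at least a set limit at 20 µM in the primary screen, cut at about 59% in these data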
MC4R antagonist: blocks human MC4R cAMP signaling; P32245; MC4R-expressing cells, MTII-stimulated cAMP, LANCE TR-FRET; inhibition, % at 6.5 µM; hit rate 0.48% among 360,000; AID 540295;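 active means inhibition above its plate's cutoff, the mean of tested wells on that plate plus 3 SD, cut at about 29% in these data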
Target sequence (P32245 whole entry, looked up): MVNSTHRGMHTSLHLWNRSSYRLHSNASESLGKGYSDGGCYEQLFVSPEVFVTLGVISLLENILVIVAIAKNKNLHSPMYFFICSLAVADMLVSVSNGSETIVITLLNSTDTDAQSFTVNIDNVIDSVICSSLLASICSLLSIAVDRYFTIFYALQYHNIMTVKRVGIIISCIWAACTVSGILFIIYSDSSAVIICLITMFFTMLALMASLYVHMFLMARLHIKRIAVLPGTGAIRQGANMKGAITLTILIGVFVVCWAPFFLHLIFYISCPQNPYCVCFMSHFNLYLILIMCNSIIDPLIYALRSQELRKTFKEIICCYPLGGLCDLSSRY
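System – human MC4R-expressing U2OS cells · Also added – Melanotan II · Dosing – one concentration, 6.5 µM nominal · Timing – 30-min compound, 1-h challenge, 1-h detection, room temperature · Measured by – Eu-cAMP/anti-cAMP TR-FRET, emission 671 nm · Replicates – singlicate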
ABHD5-PLIN5 inh: inhibitors of human ABHD5-perilipin-5 interaction | Q00G26+Q8WTS1 | Split G. princeps luciferase complementation, luminescence, 4 h | inhibition, % at 4 µM | hit rate 0.78% among 360,000 | AID 602281;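 active means inhibition above the mean inhibition across every tested compound plus 3 SD, cut at about 22% in these data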
Beta2AR agonist: human beta-2 adrenergic receptor agonism by FAP; Am2.2-beta2AR cells, FAP receptor internalization, flow cytometry; hit rate 0.43% among 340,000; P07550; response, % (concentration not given with the values); AID 504454;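 active means response above a set limit, near 3 SD of response in nonfluorescent compounds, cut at about 42% in these data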
MC4R ag barr: human MC4R agonism via beta-arrestin; P32245; U2OS MC4R beta-arrestin complementation, luminescence; percent of melanotan II response, DMSO zero; activation, % at 8.9 µM; hit rate 0.98% among 360,000; AID 540308;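 active means activation above a per-plate cutoff, the mean activation of sample wells on that plate plus 3 SD, cut at about 8% in these data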
U2OS cAMP counter: counter-screen for MC4R antagonists: nonselective cAMP signaling inhibitors; shares compounds with MC4R antagonist; parental U2OS, forskolin cAMP, LANCE TR-FRET; hit rate 26% among 1,600; inhibition, % at 6.5 µM;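 active means mean inhibition over triplicates above the low-control well mean plus 3 SD, set per campaign, cut at about 13% in these data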;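 further: signal is single emission at 671 nm which falls as cellular cAMP rises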
MC4R cAMP antag: human MC4R cAMP antagonism confirmation; inhibition, % at 6.5 µM; MC4R-expressing cells, MTII-stimulated cAMP, TR-FRET; shares compounds with MC4R antagonist; hit rate 27% among 1,600; in the data active means inhibition above about 29%
Numbers stand for hits; i = inactive; nt = not tested or not shown; + = active, no number. Most compounds without a hit are left out; they make up all but 3% or so of the library.

SMILES | PfGluPho inh | MC4R antagonist | ABHD5-PLIN5 inh | Beta2AR agonist | MC4R ag barr | U2OS cAMP counter | MC4R cAMP antag
Cn1cc(C(=O)N/N=C/C=C/c2ccccc2)ccc1=O | i | i | i | i | i | nt | nt
Cc1ccc(CN(C(=O)COc2cccc(C)c2C)C2CCS(=O)(=O)C2)o1 (configuration not stated) | i | i | i | i | i | nt | nt
COc1cccc(C(c2sc3nc(C)nn3c2O)N2CCc3ccccc3C2)c1 (configuration not stated) | i | 33 | i | i | i | i | i
O=C(CNC(=O)c1ccc(Cl)cc1Cl)OCc1nc2ccccc2s1 | i | 29 | i | i | i | 14 | i
O=S(=O)(O)c1nc2ccccc2[nH]1 | i | 35 | i | i | i | i | i
Cc1cc(C#N)c(C)c(SCc2[nH]nc3c2C(c2ccccc2)C(C#N)=C(N)O3)n1 (configuration not stated) | i | 30.5 | i | i | i | i | i
CN(C(=O)COC(=O)CNC(=O)c1ccc(Cl)cc1Cl)c1ccccc1 | i | 30 | i | i | i | i | i
COC(=O)c1c(NC(=O)/C=C/C(=O)O)sc(C)c1-c1ccc(C)cc1 | i | i | i | i | i | nt | nt
O=c1[nH]nc(Cc2ncc(C(F)(F)F)cc2Cl)c2ccccc12 | i | i | i | i | i | nt | nt
CCN(CC(=O)Nc1c(F)cccc1F)C(=O)CCN1C(=O)c2cccc([N+](=O)[O-])c2C1=O | i | 36 | i | i | i | 16 | 49
COc1ccc(Nc2oc(-c3ccccc3)nc2C#N)cc1 | i | i | i | i | i | nt | nt
CC1CN(S(=O)(=O)c2ccc(C(=O)N3c4ccccc4CC3C)cc2)CC(C)O1 (configuration not stated) | i | 28.6 | i | i | i | i | i
Cc1ccc(S(=O)(=O)NCC(=O)OCC(=O)c2cccs2)cc1 | i | 38 | i | i | i | i | i
CCOc1cc(OCC)cc(C(=O)N2CCC[C@H]2C(=O)N2CCC[C@H]2C(=O)N(C)Cc2ccccc2)c1 | nt | nt | i | nt | nt | nt | nt
CCCCNc1c(-c2ccc(OC)c(SC3CCCCC3)c2)nc2cc(C)ccn12 | i | i | i | i | i | nt | nt
C#CCOCCOCCOCCNc1nc(N2CCN(C(=O)[C@H]([C@@H](C)CC)n3cc(CCC(=O)O)nn3)CC2)nc(N2CCN(C(=O)[C@H](CCCCN)n3cc(CCCC)nn3)CC2)n1 | i | i | i | i | i | nt | nt
CCCC(=O)NC(=S)Nc1cccc(NC(=O)c2ccccc2)c1 | i | i | i | i | i | nt | nt
OCCCCCCNc1ccc(CCO)cc1 | nt | nt | i | nt | nt | nt | nt
S=c1nc[nH]c2c1[nH]c1ccc(Cl)cc12 | i | 35 | i | i | i | i | i
COc1ccc(NC(=O)CCN2C(=O)c3cccc([N+](=O)[O-])c3C2=O)cc1 | i | i | i | i | i | nt | nt
O=[N+]([O-])c1ccc(Cl)c(-c2ccc(/C=N/c3c(-c4ccco4)nc4ccccn34)o2)c1 | i | i | i | i | i | nt | nt
O=C(COc1ccccc1[N+](=O)[O-])OCC(=O)c1ccc(Br)s1 | i | 45 | i | i | i | 14 | 38
O=C(COc1ccc2ccccc2c1)N1CCN(C(=O)c2ccc([N+](=O)[O-])cc2)CC1 | i | 32 | i | i | i | i | i
S=c1[nH]nc(C(c2ccccc2)C2CCCCC2)o1 (configuration not stated) | i | 30 | i | i | i | i | i
COc1ccc([N+](=O)[O-])c(S(=O)(=O)c2ccccc2)n1 | i | 29 | 53 | 51 | i | 29 | i
SMILES | PfGluPho inh | MC4R antagonist | ABHD5-PLIN5 inh | Beta2AR agonist | MC4R ag barr | U2OS cAMP counter | MC4R cAMP antag
COc1ccc(COC(=O)c2sc3nc4n(c(=O)c3c2C)CCC4)cc1 | i | i | i | i | i | nt | nt
Cc1ccc(-c2cc(C(=O)N/N=C/c3ccccc3O)n[nH]2)o1 | i | i | i | i | i | nt | nt
CCOC(=O)c1cn(CC(=O)Nc2cccc(F)c2)nn1 | i | i | i | i | i | nt | nt
CC(C)c1ccccc1NC(=O)Cn1c(/C=C/c2ccccc2)nc2ccccc21 | i | nt | nt | nt | nt | nt | nt
CCCOc1cccc(C(=O)N/N=C/c2ccoc2)c1 | i | i | i | i | i | nt | nt
O=C(COC(=O)c1ccc(NS(=O)(=O)c2cccs2)cc1O)Nc1nc2ccccc2s1 | i | 31 | i | i | i | i | i
CSCCC(C(=O)NC1CCCC1)n1c(-c2ccncc2)nc2ccccc21 (configuration not stated) | nt | nt | i | nt | nt | nt | nt
Cc1ccc(S(=O)(=O)N2CCOCC2)cc1NC(=O)COC(=O)CNC(=O)c1ccc(Cl)cc1Cl | i | i | i | i | i | nt | nt
CCOC(=O)CSc1nc2ccc(Nc3nc(N4CCOCC4)nc(N4CCOCC4)n3)cc2s1 | i | 30 | i | i | i | i | i
COC(=O)c1c(NC(=O)/C=C/C(=O)O)sc(C)c1-c1ccc(C(C)C)cc1 | i | 32.7 | i | i | i | i | i
CC(Sc1nnc(NC2CCCCC2)s1)C(=O)Nc1ccc2c(c1)C(=O)c1ccccc1C2=O (configuration not stated) | i | 30 | i | i | i | i | i
Cc1nc2ccc(NC(=O)c3ccc(S(=O)(=O)N(C)c4ccccc4)cc3)cc2s1 | i | 30 | i | i | i | 27 | i
C=CCn1c(SCC(=O)Nc2ccc(F)cc2F)nnc1-c1cnccn1 | i | i | i | i | i | nt | nt
O=C(NN=C1C2CC3CC(C2)CC1C3)c1cc(Cl)ccc1O | i | i | i | i | i | nt | nt
O=C(CNC(=O)c1ccccc1)OCc1nc2ccccc2s1 | i | 37 | i | i | i | 17 | i
Cc1c(NC(=O)CSc2nnc(-c3ccncc3)n2C)c(=O)n(-c2ccccc2)n1C | i | i | i | nt | i | nt | nt
O=C(C1CC1)N1N=C(c2ccncc2)CC1(O)C(F)(F)F (configuration not stated) | i | i | i | i | i | nt | nt
CCC1CCCCN1C(=O)COC(=O)CSc1ccc(C(N)=O)cc1[N+](=O)[O-] (configuration not stated) | i | i | i | i | i | nt | nt
CCOC(=O)C1CCCN(C(=O)c2ccc3nc(-c4cccc(OC)c4)oc3c2)C1 (configuration not stated) | i | i | i | i | i | nt | nt
COc1ccc(C(=O)CCN2CCCCCC2)cc1 | i | 40.1 | i | i | i | 15.3 | i
COC(=O)c1c(NC(=O)COC(=O)c2ccc(Cl)cc2[N+](=O)[O-])sc2c1CCCCC2 | i | 31 | i | i | i | i | i
CCN(CC)S(=O)(=O)c1ccc(OC)c(NC(=O)Cn2cnc3c2c(=O)n(C)c(=O)n3C)c1 | i | 33 | i | i | i | i | i
CCCc1cc(C(=O)Cc2ccc(C(=O)OCC)o2)c(O)cc1O | i | i | i | i | i | nt | nt
CS(=O)(=O)c1ccccc1C(=O)Nc1cccc2ncccc12 | i | i | i | i | i | nt | nt
O=C(c1ccc([N+](=O)[O-])cc1)N(Cc1ccc(Cl)cc1)N1C(=O)CCCC1=O | i | 32 | i | i | i | 17 | 32
COc1ccc(C(C(=O)NC2CCCCC2)N(C(=O)CCCC(=O)Nc2ccccn2)c2ccc3c(c2)OCCO3)cc1 (configuration not stated) | i | 33 | i | i | i | i | i
